The values below come from publication PMC5028098 (International Journal of Nanomedicine, 2016).

Holding throughout (format): cell-based, human
For one test, the system named is HUVECs. Nature of the test: Transwell migration. The note with it: HUVECs in TCM from treated MDA-MB231 cells, dose-dependent for HBP.
Another test concerns MMP2. The test can be described thus: Western blot of MMP2 in HUVECs incubated with TCM. The note with it: TCM 24 hours, dose-dependent for HBP. Summed up:
(§1)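 HUVECs (2×10^5) were grown to 90% confluence, starved 12 h in 2% serum, then incubated 24 h with conditioned medium from MDA-MB231 cells treated with graded test-peptide concentrations. Cells were lysed on ice. Equal protein (40 μg, Bradford) was run on 10% SDS-PAGE and blotted to nitrocellulose. Primary antibody incubation was 4 h at 4°C, followed by HRP anti-rabbit IgG (1:2,000). Bands were quantified by densitometry relative to untreated-medium control; three experiments, mean ± SD.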
On the technique in general: In western blotting, separated proteins are transferred to a membrane and probed.

A further test concerns MMP9. The test can be described thus: Western blot of MMP9 in HUVECs incubated with TCM. The note with it: TCM 24 hours, decreased to a greater extent than MMP2 for HBP. Summed up: as §1

VEGF: the “effect on migration / number of invasive ECs” value in the test with HUVECs is listed as “no inhibitory effect”. Also, in the test with MMP2, the “expression of MMP2 in HUVECs” value is “not affected”. Also, the “expression of MMP9 in HUVECs” value in the test on MMP9 was “not affected”.
